Data reported in ChEMBL document CHEMBL3872226, “Evaluation of selected 3D virtual screening tools for the prospective identification of peroxisome proliferator-activated receptor (PPAR) γ partial agonists” (Eur J Med Chem, 2016).

What was measured:
[1] = target: T1, Peroxisome proliferator-activated receptor gamma (Homo sapiens) (UniProt P37231); assay: Transactivation of GAL4-fused human PPARgamma ligand binding domain expressed in African green monkey COS7 cells at 10 uM after 42 hrs by dual luciferase reporter gene assay relative to pioglitazone; format: cell-based; details: COS-7
T1 sequence (whole entry): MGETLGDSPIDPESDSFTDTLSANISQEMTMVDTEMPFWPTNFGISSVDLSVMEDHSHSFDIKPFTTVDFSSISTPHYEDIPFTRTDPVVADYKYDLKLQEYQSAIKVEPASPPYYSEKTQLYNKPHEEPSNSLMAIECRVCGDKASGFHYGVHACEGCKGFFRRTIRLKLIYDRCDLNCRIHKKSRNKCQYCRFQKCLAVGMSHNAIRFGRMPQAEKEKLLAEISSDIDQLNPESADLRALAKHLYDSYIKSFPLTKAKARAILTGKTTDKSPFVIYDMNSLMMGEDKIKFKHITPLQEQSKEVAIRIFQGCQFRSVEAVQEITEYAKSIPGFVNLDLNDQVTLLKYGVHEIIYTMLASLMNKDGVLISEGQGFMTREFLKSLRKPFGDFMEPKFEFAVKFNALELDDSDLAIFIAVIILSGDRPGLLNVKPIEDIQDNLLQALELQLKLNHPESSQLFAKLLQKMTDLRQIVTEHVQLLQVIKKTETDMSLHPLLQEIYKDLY
Outline: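 COS-7 cells seeded at 10^4 cells/well in DMEM with 10% FCS, grown 24 h at 37 °C, 5% CO2. Transiently transfected in serum- and antibiotic-free medium with pGal5-TK-Luc (30 ng), pGal4-PPARγ-LBD (3 ng) and pRenilla-CMV (1 ng). Compounds or DMSO vehicle added after 4 h, triplicates; dual-luciferase read after 42 h. Activation relative to pioglitazone.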

[2] = target: T1, Peroxisome proliferator-activated receptor gamma (Homo sapiens); assay: Displacement of Fluoromone from GST-tagged recombinant human PPARgamma ligand binding domain at 10 uM by LanthaScreen TR-FRET assay relative to pioglitazone
Outline: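 Recombinant GST-tagged PPARγ LBD incubated with terbium-labelled anti-GST antibody and fluorescein-labelled pan-PPAR agonist Fluoromone (5 nM), triplicates; DMSO negative control, pioglitazone and telmisartan positive controls. TR-FRET read as 520/495 nm emission ratio; compound autofluorescence subtracted as blank. Displacement expressed relative to pioglitazone.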

[3] = target: T2, Peroxisome proliferator-activated receptor gamma (Homo sapiens, UniProt P37231); assay: Displacement of Fluoromone from GST-tagged recombinant human PPARgamma ligand binding domain by LanthaScreen TR-FRET assay
T2 sequence (P37231 whole entry): T1 sequence (whole entry)

[4] = target: T2, Peroxisome proliferator-activated receptor gamma; assay: Transactivation of GAL4-fused human PPARgamma ligand binding domain expressed in African green monkey COS7 cells after 42 hrs by dual luciferase reporter gene assay; format: cell-based, COS-7

| Activity [1] | inhibition [2] | other results | SMILES |
| --- | --- | --- | --- |
| 14.4% | – | – | N#Cc1c(SCc2ccccc2)nc2c(c1/C=C\c1ccccc1)CCC2 |
| 12.8% | – | – | Cc1noc(C)c1-c1nc(CS(=O)(=O)Cc2ccc(Cl)cc2)no1 |
| 6% | – | – | Cc1ccc(S(=O)(=O)Nc2ccc(Oc3cccnc3)nc2)cc1 |
| 12.3% | – | – | O=C(CSc1nnc(SCC(=O)NCCSCc2ccco2)s1)NCCSCc1ccco1 |
| 9.8% | – | – | Cc1[nH]c2ccccc2c1SCc1nnc(SCc2ccccc2)n1C |
| 7% | – | – | Cc1ccc(Sc2c(C(=O)O)cnc3c2c(C)nn3C)cc1 |
| – | 80% | EC50 [3]: 2100 nM | O=S(=O)(c1ccc(Cl)cc1)c1cnn(S(=O)(=O)c2ccc(Cl)cc2Cl)c1-c1ccc(Cl)cc1 |
| 2.8% | – | – | Cc1nc(CSc2nnc(-c3ccc(C(F)(F)F)cc3)n2Cc2ccco2)cs1 |
| – | 91% | EC50 [3]: 700 nM | CCCc1nc2c(C)cc(-c3nc4ccccc4n3C)cc2n1Cc1ccc(-c2ccccc2C(=O)O)cc1 [TELMISARTAN] |
| 8.4% | – | – | Cc1noc(C)c1-c1noc(CSCc2ccc(Cl)cc2)n1 |
| 11.1% | – | – | O=C(CSCc1ccc(Cl)c(Cl)c1)c1ccc(OCc2ccc([N+](=O)[O-])cc2)cc1 |
| 9% | – | – | Cc1cc(Oc2nc(NCCSC(C)(C)C)nc(Oc3cc(C)c(Cl)c(C)c3)n2)cc(C)c1Cl |
| – | 45% | – | O=S(=O)(Nc1ccc(Oc2ccc(OC(F)(F)F)cc2)cc1)c1cc(Cl)c(Cl)cc1Cl |
| 9.9% | – | – | COc1ccc(CCNc2ccc(C(F)(F)F)cc2/N=C/c2cc(Cl)cc(Cl)c2O)cc1OC |
| 3% | – | – | Cc1nn(C)c(Cl)c1S(=O)(=O)Nc1ccc(Oc2ccc(F)cc2)cc1 |
| 10.1% | – | – | Cc1ccc(S(=O)(=O)n2nc(C)c(Sc3nccn3C)c2C)cc1 |
| 9.1% | – | – | O=c1n(Cc2ccc(Cl)cc2Cl)c2ccccc2n1Cc1ccc(Cl)cc1Cl |
| – | 76% | EC50 [3]: 5400 nM | CSc1nc(Sc2nnc(-c3cc(C(F)(F)F)cc(C(F)(F)F)c3)[nH]2)cc(Sc2nnc(-c3cc(C(F)(F)F)cc(C(F)(F)F)c3)[nH]2)n1 |
| 41.9% | 86% | EC50 [4]: 21700 nM; EC50 [3]: 2800 nM | O=C(CN1c2ccccc2Sc2ccccc21)NNC(=S)NCc1ccccc1 |
| – | 48% | – | O=S(=O)(CS(=O)(=O)Oc1cc(Cl)cc(Cl)c1)Oc1cc(Cl)cc(Cl)c1 |
| 12% | – | – | O=C(O)c1cn(C2CCCCC2)c2ccccc2c1=O |
| 23.7% | 99% | EC50 [4]: 3400 nM; EC50 [3]: 600 nM | O=S(=O)(Nc1cc(Cc2cc(NS(=O)(=O)c3ccccc3)cc(C(F)(F)F)c2)cc(C(F)(F)F)c1)c1ccccc1 |
| – | 60% | EC50 [3]: 3100 nM | COc1ccc(-c2cn3cccc(OCc4ccc(Cl)c(Cl)c4)c3n2)cc1 |
| 9.5% | – | – | COc1nc(-c2ccc(OCc3ccccc3)cc2OCc2ccc(F)cc2)cc(-c2ccc(C)cc2)c1C#N |
| 2.7% | – | – | Oc1c(O)c(CN2CCCCC2)c2ccccc2c1CN1CCCCC1 |
| 7.8% | – | – | Cc1c(NS(=O)(=O)c2ccc(S(=O)(=O)c3ccccc3)s2)c(=O)n(-c2ccccc2)n1C |
| – | 42% | – | COc1cc2c(cc1OC)C(/C=C1\SC(C(=O)c3cccs3)=NN1c1ccc(C)cc1)=NCC2 |
| 8.1% | – | – | Cn1ccnc1SCc1nccn1Cc1ccc(Cl)cc1 |
| – | 46% | – | N#CC(/N=C/c1cc(Cl)cc(Cl)c1O)=C(C#N)/N=C/c1cc(Cl)cc(Cl)c1O |
| 9.8% | – | – | CC(C)(CC(=O)O)CC(=O)N1CCCN(c2nccc(C(F)(F)F)n2)CC1 |
